Measured values taken from ChEMBL document CHEMBL1135530, “Selective alpha4beta7 integrin antagonists and their potential as antiinflammatory agents” (J Med Chem, 2002).
Peptide text beside a SMILES is read from it.

What was measured:
[1] = Selectivity is the ratio of inhibitory concentrations at alpha4-beta1 integrin to alpha4-beta7 integrin
[2] = biological target: Integrin alpha-4/beta-1 (Homo sapiens, UniProt P05556+P13612); assay: Inhibitory concentration affording 50% inhibition of alpha4-beta1 integrin binding to VCAM-1, using ELISA assay.; assay type: protein-complex assay
How it was run: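 α4β1 extracted from Ramos cell membranes (lectin chromatography, gel filtration in 1% octylglucoside), with 1 mM MnCl2 throughout. Wells coated with 4 µg/mL recombinant soluble human VCAM-1 (5 N-terminal Ig domains, from CHO cells) and blocked with 1% BSA. Inhibitor and receptor 2 h at 37 °C in Tris pH 7.4. Bound receptor detected with anti-β1 mAb 2D4.6, then HRP anti-mouse and TMB at 450 nm. IC50 at half-maximal absorbance.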

[3] = biological target: T1, Integrin alpha-4/beta-7 (Homo sapiens, UniProt P13612+P26010); assay: Ability to block the alpha4-beta7 integrin-MAdCAM-1 binding interaction using a protein ELISA format; assay type: protein-complex assay
T1 sequence (P13612 whole entry): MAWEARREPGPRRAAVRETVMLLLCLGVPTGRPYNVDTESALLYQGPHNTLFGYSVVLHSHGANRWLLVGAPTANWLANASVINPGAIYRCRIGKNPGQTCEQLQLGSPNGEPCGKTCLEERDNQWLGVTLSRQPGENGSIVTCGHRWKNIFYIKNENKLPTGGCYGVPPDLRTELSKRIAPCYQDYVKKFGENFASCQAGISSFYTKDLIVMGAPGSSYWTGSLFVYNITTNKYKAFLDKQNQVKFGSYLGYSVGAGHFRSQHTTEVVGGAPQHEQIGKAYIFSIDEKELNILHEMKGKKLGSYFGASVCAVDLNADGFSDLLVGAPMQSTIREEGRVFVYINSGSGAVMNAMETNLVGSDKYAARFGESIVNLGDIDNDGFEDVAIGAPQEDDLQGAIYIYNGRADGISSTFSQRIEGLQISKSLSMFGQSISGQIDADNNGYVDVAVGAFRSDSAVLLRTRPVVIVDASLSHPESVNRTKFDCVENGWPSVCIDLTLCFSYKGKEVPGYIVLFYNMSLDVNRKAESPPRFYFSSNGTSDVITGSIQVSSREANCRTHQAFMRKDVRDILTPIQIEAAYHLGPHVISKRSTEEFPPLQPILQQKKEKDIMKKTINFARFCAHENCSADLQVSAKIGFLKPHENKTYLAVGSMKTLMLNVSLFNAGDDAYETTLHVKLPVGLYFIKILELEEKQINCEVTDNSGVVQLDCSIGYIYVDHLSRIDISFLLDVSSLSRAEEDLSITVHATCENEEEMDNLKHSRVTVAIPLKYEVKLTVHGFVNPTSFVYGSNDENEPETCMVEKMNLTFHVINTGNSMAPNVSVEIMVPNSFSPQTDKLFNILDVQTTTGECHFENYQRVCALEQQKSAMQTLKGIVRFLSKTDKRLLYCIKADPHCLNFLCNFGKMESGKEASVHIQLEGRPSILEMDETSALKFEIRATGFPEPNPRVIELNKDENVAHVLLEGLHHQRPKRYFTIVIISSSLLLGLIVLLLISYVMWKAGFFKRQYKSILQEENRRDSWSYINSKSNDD
T1 sequence (P26010 whole entry): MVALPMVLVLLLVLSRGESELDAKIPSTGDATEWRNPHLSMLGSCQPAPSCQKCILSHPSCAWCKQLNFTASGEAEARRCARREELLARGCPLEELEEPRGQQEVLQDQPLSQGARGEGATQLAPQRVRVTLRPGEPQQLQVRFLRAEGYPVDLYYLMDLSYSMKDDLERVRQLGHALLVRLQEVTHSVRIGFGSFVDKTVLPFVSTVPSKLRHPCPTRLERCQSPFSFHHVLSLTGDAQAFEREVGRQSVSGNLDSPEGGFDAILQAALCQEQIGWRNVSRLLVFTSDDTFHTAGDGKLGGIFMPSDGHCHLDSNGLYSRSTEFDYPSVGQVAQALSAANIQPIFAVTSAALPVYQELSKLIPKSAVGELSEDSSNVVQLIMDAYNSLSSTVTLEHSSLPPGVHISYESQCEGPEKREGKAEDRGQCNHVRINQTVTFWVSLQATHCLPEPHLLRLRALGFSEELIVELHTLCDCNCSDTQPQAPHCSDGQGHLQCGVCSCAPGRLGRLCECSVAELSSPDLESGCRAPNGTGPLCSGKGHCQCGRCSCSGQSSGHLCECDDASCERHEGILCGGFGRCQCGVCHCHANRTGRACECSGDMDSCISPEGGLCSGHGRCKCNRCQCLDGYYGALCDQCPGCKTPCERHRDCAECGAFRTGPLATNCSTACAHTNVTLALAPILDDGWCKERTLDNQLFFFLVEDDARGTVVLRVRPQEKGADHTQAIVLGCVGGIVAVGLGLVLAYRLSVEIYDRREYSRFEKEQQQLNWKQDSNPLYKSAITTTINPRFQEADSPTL
How it was run: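 Plates coated overnight at 4 °C with anti-human α4 antibody 9F10 (2 µg/mL), blocked in Tris pH 7.5 buffer with 1 mM MnCl2, Tween-20 and 0.5% BSA, then loaded with α4β7 purified from transfected JY cells (2 µg/mL). Compounds (1 nM–200 µM final, triplicate) plus MAdCAM-1-Ig-HRP (1 µg/mL), 2 h room temperature. TMB read at 450 nm; IC50 at half-maximal absorbance.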

[4] = biological target: Intercellular adhesion molecule (ICAM-1), Integrin alpha-L/beta-2 (Homo sapiens, UniProt P05107+P05362+P20701); assay: Ability to block alphaL-beta2 integrin binding to ICAM-1; assay type: protein-complex assay
[5] = biological target: Integrin alpha-5/beta-1 (Homo sapiens, UniProt P05556+P08648); assay: Ability to block the alpha5-beta1 integrin binding to fibronectin; assay type: protein-complex assay
[6] = biological target: Integrin alpha-V/beta-3 (Homo sapiens, UniProt P05106+P06756); assay: Ability to block the alphaV-beta3 integrin binding to vitronectin; assay type: protein-complex assay
[7] = biological target: Integrin alpha-IIb/beta-3 (Homo sapiens, UniProt P05106+P08514); assay: Inhibition of alpha IIb beta3 integrin binding to fibrinogen; assay type: protein-complex assay

Sequence of Integrin alpha-4/beta-1 (P05556 whole entry, one chain of several, the tested form may be a part): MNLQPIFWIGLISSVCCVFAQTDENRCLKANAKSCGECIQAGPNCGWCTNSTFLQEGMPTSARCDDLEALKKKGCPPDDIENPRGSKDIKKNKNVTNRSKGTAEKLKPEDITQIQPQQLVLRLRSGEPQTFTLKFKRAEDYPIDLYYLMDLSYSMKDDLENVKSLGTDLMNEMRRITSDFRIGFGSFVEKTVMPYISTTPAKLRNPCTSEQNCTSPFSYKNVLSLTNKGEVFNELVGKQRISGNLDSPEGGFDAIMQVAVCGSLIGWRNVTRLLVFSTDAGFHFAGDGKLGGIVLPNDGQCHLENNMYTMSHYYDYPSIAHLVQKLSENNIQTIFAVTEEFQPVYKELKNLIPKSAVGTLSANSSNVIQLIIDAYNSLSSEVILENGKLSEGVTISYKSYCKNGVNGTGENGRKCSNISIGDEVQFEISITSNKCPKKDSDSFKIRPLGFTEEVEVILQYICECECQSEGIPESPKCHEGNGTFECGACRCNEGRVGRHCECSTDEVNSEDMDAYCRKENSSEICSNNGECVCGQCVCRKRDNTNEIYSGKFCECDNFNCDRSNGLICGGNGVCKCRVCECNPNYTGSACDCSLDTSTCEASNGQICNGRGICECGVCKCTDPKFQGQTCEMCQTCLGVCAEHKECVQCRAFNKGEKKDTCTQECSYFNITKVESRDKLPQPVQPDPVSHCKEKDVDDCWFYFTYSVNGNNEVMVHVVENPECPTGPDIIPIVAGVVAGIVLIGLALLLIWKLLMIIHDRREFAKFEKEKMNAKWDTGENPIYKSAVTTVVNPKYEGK
Sequence of Integrin alpha-5/beta-1 (P05556 21-798 limits assumed): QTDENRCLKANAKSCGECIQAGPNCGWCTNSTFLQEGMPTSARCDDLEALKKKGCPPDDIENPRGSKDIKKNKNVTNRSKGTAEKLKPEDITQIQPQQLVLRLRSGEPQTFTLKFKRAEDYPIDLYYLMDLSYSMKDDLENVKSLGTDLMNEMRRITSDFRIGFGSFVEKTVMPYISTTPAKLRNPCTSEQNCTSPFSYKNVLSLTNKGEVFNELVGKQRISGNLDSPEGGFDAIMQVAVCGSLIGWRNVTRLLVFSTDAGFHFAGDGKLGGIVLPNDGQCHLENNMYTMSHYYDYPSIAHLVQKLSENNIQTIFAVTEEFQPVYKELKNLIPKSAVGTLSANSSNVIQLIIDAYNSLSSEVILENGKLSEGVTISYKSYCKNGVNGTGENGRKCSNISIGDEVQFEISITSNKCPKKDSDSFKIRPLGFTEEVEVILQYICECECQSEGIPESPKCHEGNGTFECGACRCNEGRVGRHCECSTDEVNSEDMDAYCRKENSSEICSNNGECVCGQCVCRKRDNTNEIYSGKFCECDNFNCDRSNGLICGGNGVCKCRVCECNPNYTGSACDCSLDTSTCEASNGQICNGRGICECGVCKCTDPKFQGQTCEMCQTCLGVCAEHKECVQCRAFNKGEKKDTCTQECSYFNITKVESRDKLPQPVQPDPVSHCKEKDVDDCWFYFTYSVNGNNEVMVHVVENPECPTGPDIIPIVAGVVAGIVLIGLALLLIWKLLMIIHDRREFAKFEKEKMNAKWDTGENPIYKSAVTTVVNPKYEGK
Sequence of Integrin alpha-5/beta-1 (P08648 42-894 limits assumed): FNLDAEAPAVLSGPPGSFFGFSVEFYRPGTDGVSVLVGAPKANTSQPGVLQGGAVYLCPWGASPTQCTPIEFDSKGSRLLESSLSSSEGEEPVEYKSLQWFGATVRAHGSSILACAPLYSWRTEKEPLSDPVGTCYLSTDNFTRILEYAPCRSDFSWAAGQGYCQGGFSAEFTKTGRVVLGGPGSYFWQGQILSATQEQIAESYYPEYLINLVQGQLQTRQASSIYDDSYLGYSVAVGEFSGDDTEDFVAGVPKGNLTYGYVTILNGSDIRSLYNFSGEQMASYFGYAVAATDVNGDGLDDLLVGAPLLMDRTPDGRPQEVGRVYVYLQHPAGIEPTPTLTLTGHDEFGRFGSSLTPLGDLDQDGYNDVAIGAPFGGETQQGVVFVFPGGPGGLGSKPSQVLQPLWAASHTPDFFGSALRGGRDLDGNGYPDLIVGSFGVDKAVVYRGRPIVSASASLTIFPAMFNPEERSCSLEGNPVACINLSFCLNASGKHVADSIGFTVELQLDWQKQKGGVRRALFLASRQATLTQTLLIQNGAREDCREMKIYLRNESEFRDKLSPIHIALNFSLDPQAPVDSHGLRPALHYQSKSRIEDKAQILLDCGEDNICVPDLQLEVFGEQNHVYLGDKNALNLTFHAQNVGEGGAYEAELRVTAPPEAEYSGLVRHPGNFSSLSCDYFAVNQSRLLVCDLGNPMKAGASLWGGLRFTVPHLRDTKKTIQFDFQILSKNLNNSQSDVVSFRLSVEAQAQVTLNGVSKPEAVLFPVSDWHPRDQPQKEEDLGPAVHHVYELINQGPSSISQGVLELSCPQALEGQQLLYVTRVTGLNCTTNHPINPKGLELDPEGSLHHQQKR
Sequence of Integrin alpha-5/beta-1 (P08648 895-1049 limits assumed): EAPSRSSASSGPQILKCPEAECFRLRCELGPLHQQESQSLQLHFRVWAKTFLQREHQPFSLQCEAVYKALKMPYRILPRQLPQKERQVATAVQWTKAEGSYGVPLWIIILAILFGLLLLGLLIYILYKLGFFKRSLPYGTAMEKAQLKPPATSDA
Sequence of Intercellular adhesion molecule (ICAM-1), Integrin alpha-L/beta-2 (P20701 whole entry): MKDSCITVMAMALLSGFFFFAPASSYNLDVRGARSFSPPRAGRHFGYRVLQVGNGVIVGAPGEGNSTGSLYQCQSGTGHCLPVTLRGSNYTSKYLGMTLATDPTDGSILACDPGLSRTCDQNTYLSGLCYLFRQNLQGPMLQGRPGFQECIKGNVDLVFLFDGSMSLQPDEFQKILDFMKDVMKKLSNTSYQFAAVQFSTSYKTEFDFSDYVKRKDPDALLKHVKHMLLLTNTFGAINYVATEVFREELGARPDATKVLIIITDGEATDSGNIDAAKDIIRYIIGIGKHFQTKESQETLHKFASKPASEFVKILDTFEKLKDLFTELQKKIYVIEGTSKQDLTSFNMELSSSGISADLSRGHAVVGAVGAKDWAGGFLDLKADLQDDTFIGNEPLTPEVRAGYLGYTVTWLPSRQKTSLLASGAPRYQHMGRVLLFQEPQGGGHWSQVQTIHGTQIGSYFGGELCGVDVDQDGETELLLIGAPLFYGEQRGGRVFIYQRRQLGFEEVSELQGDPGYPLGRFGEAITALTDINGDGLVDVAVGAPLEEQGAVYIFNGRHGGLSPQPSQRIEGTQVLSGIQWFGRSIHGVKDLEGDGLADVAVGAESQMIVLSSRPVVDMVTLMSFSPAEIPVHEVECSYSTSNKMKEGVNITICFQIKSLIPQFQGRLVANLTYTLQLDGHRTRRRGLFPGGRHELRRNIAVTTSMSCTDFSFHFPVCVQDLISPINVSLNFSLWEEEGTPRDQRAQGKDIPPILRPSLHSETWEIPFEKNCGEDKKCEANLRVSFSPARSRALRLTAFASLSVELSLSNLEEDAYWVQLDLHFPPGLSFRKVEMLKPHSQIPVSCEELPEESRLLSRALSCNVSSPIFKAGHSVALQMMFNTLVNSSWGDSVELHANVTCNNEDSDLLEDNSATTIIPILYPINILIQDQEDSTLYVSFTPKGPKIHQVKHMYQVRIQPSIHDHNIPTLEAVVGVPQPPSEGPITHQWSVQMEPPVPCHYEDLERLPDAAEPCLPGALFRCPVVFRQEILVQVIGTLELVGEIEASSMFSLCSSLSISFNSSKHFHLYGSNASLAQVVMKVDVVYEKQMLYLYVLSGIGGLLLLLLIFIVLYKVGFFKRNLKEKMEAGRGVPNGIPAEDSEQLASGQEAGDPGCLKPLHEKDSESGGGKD
Sequence of Intercellular adhesion molecule (ICAM-1), Integrin alpha-L/beta-2 (P05362 whole entry): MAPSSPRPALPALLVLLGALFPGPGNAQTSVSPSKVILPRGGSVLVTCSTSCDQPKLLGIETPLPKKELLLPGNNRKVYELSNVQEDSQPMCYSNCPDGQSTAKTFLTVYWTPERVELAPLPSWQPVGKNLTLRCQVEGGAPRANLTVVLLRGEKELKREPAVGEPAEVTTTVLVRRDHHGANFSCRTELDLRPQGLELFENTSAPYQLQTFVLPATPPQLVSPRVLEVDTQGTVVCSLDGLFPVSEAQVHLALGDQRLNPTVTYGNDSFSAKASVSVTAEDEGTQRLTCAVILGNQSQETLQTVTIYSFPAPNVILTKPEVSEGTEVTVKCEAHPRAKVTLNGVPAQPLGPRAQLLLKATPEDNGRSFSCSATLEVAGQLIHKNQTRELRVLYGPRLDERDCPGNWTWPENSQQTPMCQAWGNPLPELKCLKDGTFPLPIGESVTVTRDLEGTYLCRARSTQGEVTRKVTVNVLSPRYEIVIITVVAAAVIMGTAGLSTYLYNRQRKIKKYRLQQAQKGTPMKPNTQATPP
Sequence of Intercellular adhesion molecule (ICAM-1), Integrin alpha-L/beta-2 (P05107 whole entry): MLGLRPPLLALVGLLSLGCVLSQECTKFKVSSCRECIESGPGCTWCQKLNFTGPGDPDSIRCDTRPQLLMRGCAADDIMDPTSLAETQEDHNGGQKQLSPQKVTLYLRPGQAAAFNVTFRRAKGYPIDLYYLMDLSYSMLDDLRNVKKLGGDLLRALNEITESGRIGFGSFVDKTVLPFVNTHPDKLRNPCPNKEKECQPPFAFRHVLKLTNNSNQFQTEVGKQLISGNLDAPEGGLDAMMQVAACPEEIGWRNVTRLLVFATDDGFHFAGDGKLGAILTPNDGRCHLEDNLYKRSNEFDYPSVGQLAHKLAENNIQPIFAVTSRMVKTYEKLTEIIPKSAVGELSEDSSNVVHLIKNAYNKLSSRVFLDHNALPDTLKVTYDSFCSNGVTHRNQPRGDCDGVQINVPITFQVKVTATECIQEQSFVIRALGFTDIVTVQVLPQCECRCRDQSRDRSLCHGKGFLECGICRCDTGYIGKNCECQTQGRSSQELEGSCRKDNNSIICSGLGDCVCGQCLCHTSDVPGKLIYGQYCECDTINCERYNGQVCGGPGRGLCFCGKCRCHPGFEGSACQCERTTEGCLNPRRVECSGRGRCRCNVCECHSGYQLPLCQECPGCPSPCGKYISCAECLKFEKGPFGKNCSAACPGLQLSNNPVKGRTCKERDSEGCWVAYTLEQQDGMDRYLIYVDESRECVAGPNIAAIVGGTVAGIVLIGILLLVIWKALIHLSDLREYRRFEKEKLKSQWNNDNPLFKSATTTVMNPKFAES

SMILES	Ratio [1]	IC50 [2] [µM]	IC50 [3] [µM]	IC50 [4] [µM]	IC50 [5] [µM]	IC50 [6] [µM]	IC50 [7] [µM]
CC(C)C[C@H]1NC(=O)[C@H]([C@H](C)O)NC(=O)[C@@H](CC(=O)O)NC(=O)[C@@H](CO)NC(=O)[C@@H](CCCN=C(N)N)NC(=O)[C@H](N)CSSC[C@H](C(N)=O)NC1=O	> 2.3	> 100	43	–	–	–	–
CC(C)C[C@@H]1NC(=O)[C@H]([C@@H](C)O)NC(=O)[C@H](CC(=O)O)NC(=O)[C@H](CO)NC(=O)[C@H](CCCN=C(N)N)NC(=O)[C@@H](N)CSSC[C@@H](C(=O)NCC(=O)N[C@@H](CCC(=O)O)C(N)=O)NC1=O (HELM PEPTIDE1{C.R.S.D.T.L.C.G.E.[am]}$PEPTIDE1,PEPTIDE1,1:R3-7:R3$$$V2.0)	–	1.1	0.03	> 100	6.1	1	> 25
CC(C)C[C@H]1NC(=O)[C@@H]([C@@H](C)O)NC(=O)[C@@H](CC(=O)O)NC(=O)[C@H](CO)NC(=O)[C@@H](CCCN=C(N)N)NC(=O)[C@H](N)CSSC[C@H](C(N)=O)NC1=O	2.5	20	7.9	–	–	–	–
